{"data": "Experimental data of several laboratories", "target": "Protein kinase C delta type (PRKCD, Homo sapiens, UniProt Q05655)", "note": "Protocols differ between the studies behind these lines."}
{"Compound": "Cn1cncc1C1=CN(c2ncnc3[nH]cnc23)CCS1", "observed": "enzyme activity", "mode": "inhibitor", "method": "radiometric", "tested at": "2 µM", "measurement": "inhibition", "value": "81.1%"}
{"Compound": "N#Cc1ccc(Nc2ccc3[nH]c(=O)[nH]c3c2)c(Cl)c1", "observed": "cell-free assay", "method": "competition with immobilised ligand", "tested at": "1 µM", "measurement": "remaining binding", "value": "100%"}
{"Compound": "Cc1ccc(Nc2nccc(N(C)c3ccc4c(C)n(C)nc4c3)n2)cc1S(N)(=O)=O", "observed": "enzyme activity", "tested at": "0.5 µM", "measurement": "remaining activity", "value": "106%"}
{"Compound": "CC(C)c1ccc(NC(=O)c2cccs2)c(-c2nc3ccccc3[nH]c2=O)c1", "observed": "enzyme activity", "mode": "inhibitor", "tested at": "1 µM", "measurement": "activity vs control", "value": "104%"}
{"Compound": "COc1cc(Cl)c(C(=O)N[C@@H](CN[C@H]2CC[C@@H](N)CC2)Cc2ccc(C#N)cc2)cc1-c1ccc(CN[C@H](C)c2ccc(C)cc2)o1", "observed": "enzyme activity", "mode": "inhibitor", "tested at": "1 µM", "measurement": "remaining activity", "value": "100%"}
{"Compound": "CSc1cccnc1N1CCN(Cc2nc3ccccc3[nH]2)CC1", "observed": "cell-free assay", "method": "competition with immobilised ligand", "tested at": "1 µM", "measurement": "remaining binding", "value": "100%"}
{"Compound": "CCN(CC)c1ccc(C2=NNC(=O)CC2C)cc1[N+](=O)[O-] (stereo not drawn)", "observed": "enzyme activity", "mode": "inhibitor", "tested at": "10 µM", "measurement": "remaining activity", "value": "85%"}
{"Compound": "CNCc1ccccc1-c1csc([C@@H](C)Nc2nc(C)nc3cc(OC)c(OC)cc23)c1", "observed": "cell-free assay", "method": "competition with immobilised ligand", "tested at": "1 µM", "measurement": "remaining binding", "value": "98%"}
{"Compound": "Nc1ncnc2occ(-c3ccc(NC(=O)Nc4cc(C(F)(F)F)ccc4F)cc3)c12", "observed": "cell-free assay", "tested at": "20 µM", "measurement": "remaining signal", "value": "14%"}
{"Compound": "Cc1ccc(C(=O)NCc2ccsc2)cc1C#Cc1cn(C(C)C)c2ncnc(N)c12", "observed": "enzyme activity", "mode": "inhibitor", "tested at": "1 µM", "measurement": "activity vs control", "value": "90%"}
{"Compound": "Oc1cccc(-c2nc(N3CCOCC3)c3oc4ncccc4c3n2)c1", "observed": "cell-free assay", "tested at": "0.5 µM", "measurement": "remaining signal", "value": "96%"}
{"Compound": "CN1CC(Oc2cnc(C#N)cc2-c2ccn3nc(NC(=O)C4CC4)cc3c2)C1", "observed": "enzyme activity", "mode": "inhibitor", "tested at": "1 µM", "measurement": "inhibition", "value": "3%"}
{"Compound": "COc1cc2ncnc(Nc3ccc(Oc4ccccc4)cc3C)c2cc1OC", "observed": "enzyme activity", "mode": "inhibitor", "tested at": "1 µM", "measurement": "inhibition", "value": "11%"}
{"Compound": "CC(=O)Nc1c(C(C)=O)c(=O)n(C)c2nc(-c3ccc(Cl)cc3Cl)c(-c3ccc(Cl)cc3)cc12", "observed": "cell-free assay", "method": "competition with immobilised ligand", "tested at": "1 µM", "measurement": "remaining binding", "value": "100%"}
{"Compound": "CCCOc1ccc(OC)c(F)c1C(=O)c1ccc(C(=O)N[C@@H]2CNC[C@H]2NC(=O)c2ccc3[nH]ncc3c2)cc1", "observed": "enzyme activity", "mode": "inhibitor", "tested at": "50 nM", "measurement": "remaining activity", "value": "103%"}
{"Compound": "CS(=O)(=O)NCC[C@H](NC(=O)c1cncc2c1cnn2-c1ccc(F)cc1)c1ccnc(S(C)(=O)=O)c1", "observed": "cell-free assay", "method": "competition with immobilised ligand", "tested at": "1 µM", "measurement": "remaining binding", "value": "76%"}
{"Compound": "Cc1ccc(C(=O)Nc2ccc(CN3CCN(C)CC3)c(C(F)(F)F)c2)cc1C#Cc1cnc2cccnn12", "observed": "enzyme activity", "tested at": "23.5 nM", "measurement": "remaining activity", "value": "64%"}
{"Compound": "CCC(=O)N[C@H]1CC[C@@H](C(=O)N(C)c2ccc(-c3nc4ccccc4o3)cc2)C1", "observed": "cell-free assay", "method": "competition with immobilised ligand", "tested at": "1 µM", "measurement": "remaining binding", "value": "100%"}
{"Compound": "Cn1cnc(Br)c1C1=CN(c2ncnc3[nH]cnc23)CCS1", "observed": "enzyme activity", "mode": "inhibitor", "method": "radiometric", "tested at": "50 nM", "measurement": "inhibition", "value": "29%"}
{"Compound": "O=C(O)[C@H]1[C@H](Cn2nnc3ccccc3c2=O)CC[C@@H]1C(=O)c1ccc(OCCC2CCOCC2)cc1", "observed": "cell-free assay", "method": "competition with immobilised ligand", "tested at": "1 µM", "measurement": "remaining binding", "value": "100%"}
{"Compound": "Oc1ccc(-c2nc(-c3ccncc3)c(-c3ccc(F)cc3)[nH]2)cc1", "observed": "cell-free assay", "tested at": "0.5 µM", "measurement": "remaining signal", "value": "99.3%"}
{"Compound": "Cc1sc(C(=O)NC2COC2)cc1-n1cc(NC(=O)Nc2c(F)cccc2Cl)cn1", "observed": "enzyme activity", "mode": "inhibitor", "tested at": "10 µM", "measurement": "remaining activity", "value": "98%"}
{"Compound": "O=C1NC(=O)c2cc(Nc3ccc(F)cc3)c(Nc3ccc(F)cc3)cc21", "observed": "cell-free assay", "tested at": "0.5 µM", "measurement": "remaining signal", "value": "98.2%"}
{"Compound": "CC(C)(C)c1nc(-c2cccc(NS(=O)(=O)c3c(F)cccc3F)c2F)c(-c2ccnc(N)n2)s1", "observed": "enzyme activity", "mode": "inhibitor", "method": "radiometric", "tested at": "1 µM", "measurement": "remaining activity", "value": "119%"}
